Assay [1] relates to BT-549. Description: Cytotoxicity against human BT-549 cells assessed as reduction in cell viability after 48 hrs by SRB assay. It counts as functional, cell-based. Conditions: BT-549, 48 h. The procedure, abridged: (§1)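 Cells exposed to compounds for 48 h; growth inhibition and cytotoxicity read by sulforhodamine B staining. Concentration-response curves fit by four-parameter non-linear regression; IC50 is the concentration giving 50% reduction in cell density versus DMSO vehicle. Cells grown at 37 °C, 5% CO2 (Hs578T in DMEM with 10% FBS and 50 µg/mL gentamicin).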
(Sulforhodamine B stains cellular protein and so reports cell mass.)

Assay [2] deals with Hs-578T. Description: Cytotoxicity against human Hs-578T cells assessed as reduction in cell viability after 48 hrs by SRB assay. It counts as functional, cell-based. The procedure, abridged: as §1
For assay [3], the system named is MDA-MB-231. The experiment in a line: Cytotoxicity against human MDA-MB-231 cells assessed as reduction in cell viability after 48 hrs by SRB assay. It counts as functional, cell-based. Conditions: MDA-MB-231, 48 h. The method in brief:
as §1

Assay [4] is described as follows: Selectivity index, ratio of IC50 for human MDA-MB-231 cells to IC50 for human BT-549 cells. It counts as functional.
A short description of assay [5]: Inhibition of porcine cerebral cortex Na+/K+-ATPase after 15 mins by ADP-Glo reagent based assay. More on the design: species or system Sus scrofa. In general terms: ADP-Glo turns the ADP formed in a reaction into a luminescent signal.
Assay [6] concerns BT-549. Description: Induction of intracellular Ca2+ concentration in human BT-549 cells at 150 to 500 nM after 3 hrs by Cal520-AM dye-based fluorescence assay. It counts as functional, cell-based. Conditions: dose nM 150-500, time 3.0 hrs. The method in brief:
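BT-549 cells on coverslips at 60–80% confluency, loaded with 2.5 µM Cal-520 AM plus 0.2% Pluronic F-127 for 30 min at 37 °C, then washed. Imaged at 20× at T0 and 3 h after 150 or 500 nM compound, multiple fields. Per-cell corrected total fluorescence normalized to T0, versus DMSO; two-way ANOVA with Dunnett's test, n = 102–242 cells.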

The nature of assay [7]: Induction of intracellular Ca2+ concentration in human BT-549 cells at 150 nM after 2 hrs by Cal520-AM dye-based fluorescence assay relative to control. It counts as functional. The method in brief:
(§2)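 BT-549 and MDA-MB-231 cells in 96-well optical plates at 60–80% confluency, loaded with 2.5 µM Cal-520 AM and 0.2% Pluronic F-127 for 30 min at 37 °C. Same field imaged at 4× at T0 and 2 h after 150 nM compound. Per-cell corrected total fluorescence normalized to T0; two-way ANOVA with Bonferroni test, n = 291–531 cells.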

Assay [8] deals with MDA-MB-231. The experiment in a line: Induction of intracellular Ca2+ concentration in human MDA-MB-231 cells at 150 nM after 2 hrs by Cal520-AM dye-based fluorescence assay. It counts as functional, cell-based. The method in brief: as §2
Assay [9] has as its system CAL-51. Description: Cytotoxicity against human CAL-51 cells assessed as reduction in cell viability after 48 hrs by SRB assay. It counts as functional, cell-based. The note with it: CAL-51, 48 h. The method in brief:
as §1

Assay [10] deals with MDA-MB-468. Description: Cytotoxicity against human MDA-MB-468 cells assessed as reduction in cell viability after 48 hrs by SRB assay. It counts as functional, cell-based. The note with it: MDA-MB-468, 48 h. The method in brief:
as §1

Assay [11] relates to MDA-MB-453. The experiment in a line: Cytotoxicity against human MDA-MB-453 cells assessed as reduction in cell viability after 48 hrs by SRB assay. It counts as functional, cell-based. Conditions: MDA-MB-453, 48 h. The method in brief: (§3)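 Cells grown at 37 °C in humidified 5% CO2 and exposed to compounds for 48 h. Antiproliferative and cytotoxic effects read by sulforhodamine B staining of cell density. Concentration-response curves fit by four-parameter non-linear regression. IC50 taken as the concentration giving 50% reduction in cell density relative to DMSO vehicle.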

In assay [12] the test system is SUM185PE. The experiment in a line: Cytotoxicity against human SUM185PE cells assessed as reduction in cell viability after 48 hrs by SRB assay. It counts as functional, cell-based. The method in brief: as §3
Assay [13] concerns HCC1806. The experiment in a line: Cytotoxicity against human HCC1806 cells assessed as reduction in cell viability after 48 hrs by SRB assay. It counts as functional, cell-based. Conditions: HCC1806, 48 h. The procedure, abridged: as §1
Assay [14] relates to HCC1937. Description: Cytotoxicity against human HCC1937 cells assessed as reduction in cell viability after 48 hrs by SRB assay. It counts as functional, cell-based. Conditions: HCC1937, 48 h. The procedure, abridged:
as §1

Assay [15] concerns HCC70. Description: Cytotoxicity against human HCC70 cells assessed as reduction in cell viability after 48 hrs by SRB assay. It counts as functional, cell-based. The note with it: HCC70, 48 h. The procedure, abridged:
as §1

As a reminder, the IC50 is the concentration that gives 50% inhibition. For orientation: EC50 means the concentration needed to bring the measured effect to its halfway point. Low readings indicate a more potent agent, high ones a less potent agent.

Activity calls are given as the source filed them. No cut-off for these calls is given here. Some results are limits rather than exact numbers.

`C[C@]12CC[C@H](O)C[C@@H]1CC[C@@H]1[C@@H]2CC[C@]2(C)[C@@H](C3=CC(=O)OC3)CC[C@]12O`: the IC50 in assay [1] was 3900 nM; in assay [2], 3600 nM; in assay [3], > 30000 nM. Moreover, in assay [4], the “Ratio IC50” value is on record as >8. This molecule also displayed an EC50 in assay [5] of 2100 nM.
For the molecule `C[C@H]1O[C@H]2O[C@@H]3C[C@@H]4CC[C@@H]5[C@H](CC[C@]6(C)[C@@H](C7=CC(=O)OC7)CC[C@]56O)[C@@]4(C=O)C[C@H]3O[C@@]2(O)[C@H](O)[C@@H]1O`, the values for the IC50 in [1], in assay [2] and in assay [3] were 49 nM, 120 nM and 630 nM, respectively. In [4], the “Ratio IC50” value is given as 13. The same molecule came in with a concentration for a half-maximal effect (EC50) in [5] of 300 nM.
In the case of `C[C@H]1O[C@@H](O[C@@H]2C[C@@H]3CC[C@@H]4[C@H](CC[C@]5(C)[C@@H](C6=CC(=O)OC6)CC[C@]45O)[C@@]3(C=O)C[C@H]2O)[C@H](O)[C@H](O)[C@@H]1O`, the IC50 in assay [1] turned out to be 1400 nM; in assay [2], 3900 nM; in [3], 10000 nM. The “Ratio IC50” value in assay [4] is 7. In addition, the half-maximal effective concentration (EC50) in [5] came out at 2500 nM.
For `C[C@H]1O[C@@H](O[C@H]2CC[C@@]3(CO)[C@@H](CC[C@@H]4[C@@H]3CC[C@]3(C)[C@@H](C5=CC(=O)OC5)CC[C@]43O)C2)[C@H](O)[C@H](O)[C@@H]1O`, the IC50 is 121 nM in [1], 380 nM in [2] and 1250 nM in assay [3]. Besides, the “Ratio IC50” value in [4] is given as 10. Also, the half-maximal effective concentration (EC50) in assay [5] came to 500 nM.
Take `C[C@H]1O[C@@H](O[C@H]2CC[C@@]3(CO)[C@@H](CC[C@@H]4[C@@H]3CC[C@]3(C)[C@@H](C5=CC(=O)OC5)CC[C@]43O)C2)[C@H](O)[C@H](O)[C@@H]1O[C@@H]1O[C@H](CO)[C@@H](O)[C@H](O)[C@H]1O`: the figures for the IC50 in assay [1], in assay [2] and in [3] were 70 nM, 300 nM and 980 nM, respectively. The “Ratio IC50” value in assay [4] is 14. For the same molecule, the EC50 in [5] turned out to be 600 nM.
As for `C[C@@H]1C[C@H](O)[C@]2(O)O[C@@H]3C[C@@]4(C=O)[C@@H](CC[C@@H]5[C@@H]4CC[C@]4(C)[C@@H](C6=CC(=O)OC6)CC[C@]54O)C[C@H]3O[C@@H]2O1` [CALOTROPIN], the figures for the IC50 in assay [1], in [2] and in [3] were 30 nM, 60 nM and 440 nM, respectively. In addition, in assay [4], the “Ratio IC50” value is recorded as 15. In addition, in assay [5], the EC50 was 360 nM. For the same molecule, the result in [6] and in assay [8] was Active. For the same molecule, the “fold change (FC)” value in assay [7] was 2.
`C[C@]12CC[C@H]3[C@@H](CC[C@H]4C[C@@H](O)CC[C@@]43CO)[C@@]1(O)CC[C@@H]2C1=CC(=O)OC1` [COROGLAUCIGENIN]: the results for the 50% inhibitory concentration (IC50) in assay [1], in assay [2] and in assay [3] were 2300 nM, 1800 nM and 20000 nM, respectively. Further, in [4], the “Ratio IC50” value was 9. The molecule further showed an EC50 in assay [5] of 1100 nM.
For `C[C@]12CC[C@H](O[C@@H]3O[C@H](CO)[C@@H](O)[C@H](O)[C@H]3O)C[C@@H]1CC[C@@H]1[C@@H]2CC[C@]2(C)[C@@H](C3=CC(=O)OC3)CC[C@]12O` [DESGLUCOUZARIN], the IC50 in assay [1] was found to be 1800 nM; in [2] it was 1570 nM; in assay [3], 10000 nM. In addition, the “Ratio IC50” value in assay [4] came to 6. A half-maximal effect in assay [5] (EC50) was put at 1100 nM.
For the molecule `C[C@H]1O[C@@H](O[C@H]2[C@@H](O)C[C@H](O[C@H]3[C@@H](O)C[C@H](O[C@H]4CC[C@@]5(C)[C@H](CC[C@@H]6[C@@H]5C[C@@H](O)[C@]5(C)[C@@H](C7=CC(=O)OC7)CC[C@]65O)C4)O[C@@H]3C)O[C@@H]2C)C[C@H](O)[C@@H]1O` [DIGOXIN], the IC50 in assay [1] is 51 nM; in assay [2], 69 nM; in [9] it was 130 nM; in [10], 230 nM; in [11], 230 nM; in assay [12] it was 280 nM. Further, the 50% inhibitory concentration (IC50) was 280 nM in assay [13], 480 nM in assay [3], 550 nM in [14] and 640 nM in assay [15].
`C[C@@H]1C[C@@]2(N=CCS2)[C@]2(O)O[C@@H]3C[C@@]4(C=O)[C@@H](CC[C@@H]5[C@@H]4CC[C@]4(C)[C@@H](C6=CC(=O)OC6)CC[C@]54O)C[C@H]3O[C@@H]2O1` [USCHARIN]: the half-inhibitory concentration (IC50) came out at 14.6 nM in [1], 34 nM in [2] and 102 nM in assay [3]. In addition, the “Ratio IC50” value in assay [4] worked out at 7. This molecule came in with a concentration giving a half-maximal response (EC50) in assay [5] of 910 nM.

Values taken from ChEMBL document CHEMBL4665698, “Triple-Negative Breast Cancer Cells Exhibit Differential Sensitivity to Cardenolides from Calotropis gigantea” (J Nat Prod, 2020).
